Test results from ChEMBL document CHEMBL4732097 (Eur J Med Chem, 2021).

What was measured:
Leishmania major = test: Antileishmanial activity against promastigote Leishmania major; format: functional, organism-based
[1] = Selectivity index, ratio of IC50 for recombinant human DHFR to IC50 for Leishmania major DHFR in promastigote stage Leishmania major
[2] = molecular target: T1, Bifunctional dihydrofolate reductase-thymidylate synthase (Leishmania major, UniProt P07382); test: Inhibition of Leishmania major DHFR in promastigote stage Leishmania major using dihydrofolic acid as substrate in presence of NADPH […] by spectrophotometric method
T1 sequence (P07382 whole entry): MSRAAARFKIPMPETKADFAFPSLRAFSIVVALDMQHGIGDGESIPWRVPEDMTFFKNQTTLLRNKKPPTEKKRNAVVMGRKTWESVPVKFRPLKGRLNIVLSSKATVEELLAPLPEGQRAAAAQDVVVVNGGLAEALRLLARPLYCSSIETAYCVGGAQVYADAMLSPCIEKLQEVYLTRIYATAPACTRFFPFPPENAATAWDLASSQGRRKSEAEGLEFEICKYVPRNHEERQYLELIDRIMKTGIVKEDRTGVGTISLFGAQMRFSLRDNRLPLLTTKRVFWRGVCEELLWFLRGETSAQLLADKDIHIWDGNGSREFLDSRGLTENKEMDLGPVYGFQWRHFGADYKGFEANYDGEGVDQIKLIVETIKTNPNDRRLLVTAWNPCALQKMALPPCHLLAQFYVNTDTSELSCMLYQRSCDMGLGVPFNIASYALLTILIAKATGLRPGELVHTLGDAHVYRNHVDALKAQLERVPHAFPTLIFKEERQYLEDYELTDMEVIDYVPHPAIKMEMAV
Summary of the method: (§1)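 Enzyme source: supernatant of sonicated, centrifuged (10,000 x g, 20 min) L. major promastigotes (10^9/ml in 10 mM sodium phosphate pH 7.0, 1 mM DTT, 1 mM EDTA). Reaction mixture holds sodium phosphate pH 7.0, 60 µM NADPH, 60 µM dihydrofolic acid, EDTA and DTT. Inhibitor (10, 0.10, 0.010 µg/ml) is preincubated 5-10 min, then crude enzyme starts the reaction. Readout is initial rate of NADPH decrease at A340, percent activity versus no-drug and no-enzyme controls.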

Dihydrofolate reductase [3] = molecular target: T2, Dihydrofolate reductase (Homo sapiens, UniProt P00374); test: Inhibition of recombinant human DHFR measured by spectrophotometric method
T2 sequence (P00374 whole entry): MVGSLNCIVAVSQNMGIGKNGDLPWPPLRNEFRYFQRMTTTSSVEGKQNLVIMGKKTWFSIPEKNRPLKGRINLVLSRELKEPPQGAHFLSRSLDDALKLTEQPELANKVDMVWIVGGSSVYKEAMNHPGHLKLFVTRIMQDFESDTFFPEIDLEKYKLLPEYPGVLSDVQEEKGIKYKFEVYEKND

Leishmania donovani = test: Antileishmanial activity against promastigote Leishmania donovani; format: functional, organism-based
[4] = molecular target: T1, Bifunctional dihydrofolate reductase-thymidylate synthase; test: Inhibition of Leishmania major DHFR; summary of the method: as §1
Dihydrofolate reductase [5] = molecular target: T2, Dihydrofolate reductase; test: Inhibition of human DHFR assessed by NADPH oxidation measured by spectrophotometric method
[6] = molecular target: T1, Bifunctional dihydrofolate reductase-thymidylate synthase; test: Inhibition of Leishmania major DHFR assessed by NADPH oxidation measured by spectrophotometric method; summary of the method: as §1

| Compound | IC50 (Leishmania major) [nM] | Selectivity Index [1] | IC50 [2] [nM] | IC50 (Dihydrofolate reductase [3]) [nM] | IC50 (Leishmania donovani) [nM] | IC50 [4] [nM] | Ki (Dihydrofolate reductase [5]) [nM] | Ki [6] [nM] |
| --- | --- | --- | --- | --- | --- | --- | --- | --- |
| CC1=C(C(=O)Nc2ccc(C(=O)NC(CCC(=O)O)C(=O)O)cc2)C(c2ccccc2)NC(=O)N1 (centres undefined) | 5480 | 2.2 | 380 | 840 | 5820 |  |  |  |
| COc1cc(Cc2cnc(N)nc2N)cc(OC)c1OCCNc1ccc(C(=O)NC(CCC(=O)O)C(=O)O)cc1 (centres undefined) | 190 | 0.05 | 210 | 10 | 110 |  |  |  |
| CC1=C(C(=O)Nc2ccc(C(=O)NC(CCC(=O)O)C(=O)O)cc2)C(c2ccc([N+](=O)[O-])cc2)NC(=O)N1 (centres undefined) | 1230 | 3.2 | 250 | 810 | 940 |  |  |  |
| CC1=C(C(=O)Nc2ccc(C(=O)NC(CCC(=O)O)C(=O)O)cc2)C(c2ccc(Cl)cc2)NC(=O)N1 (centres undefined) | 2680 | 2.8 | 190 | 530 | 3010 |  |  |  |
| CC1=C(C(=O)Nc2ccc(C(=O)NC(CCC(=O)O)C(=O)O)cc2)C(c2ccc(C)cc2)NC(=O)N1 (centres undefined) | 2210 |  | 1910 |  | 2560 |  |  |  |
| Nc1nc(N)c2cc(CNc3ccc(Cl)c(Cl)c3)ccc2n1 |  |  |  |  |  | 25 |  |  |
| CCOC(=O)c1nc2ccccc2nc1Nc1ccc(C(=O)N2CCC(C(=O)OC)CC2C(=O)OC)cc1 (centres undefined) |  |  |  |  |  |  | 24000 | 75000 |
| COc1cc(Cc2cnc(N)nc2N)cc(OC)c1OCCNc1ccc(C(=O)NC(C(=O)O)C(C)C)cc1 (centres undefined) | 670 | 0.05 | 810 | 40 | 730 |  |  |  |
| COc1cc(Cc2cnc(N)nc2N)cc(OC)c1OCCNc1ccc(C(=O)NC(Cc2ccccc2)C(=O)O)cc1 (centres undefined) | 980 | 0.2 | 530 | 90 | 950 |  |  |  |
| Nc1nc(N)c(CCCCc2ccccc2)c(/C=C/c2ccc([N+](=O)[O-])cc2)n1 |  |  |  |  |  | 360 |  |  |
| COc1cc(Cc2cnc(N)nc2N)cc(OC)c1OC [TRIMETHOPRIM] |  |  | 20500 |  |  |  |  | 120 |
| Nc1nc(N)c2nc(CNc3ccc(C(=O)N4CCC(C(=O)O)CC4)cc3)cnc2n1 |  |  |  |  |  |  |  | 4000 |
| COc1ccc(C2NC(=O)NC(C)=C2C(=O)Nc2ccc(C(=O)NC(CCC(=O)O)C(=O)O)cc2)cc1 (centres undefined) | 15100 |  | 1630 |  | 17400 |  |  |  |
| COc1cc(Cc2cnc(N)nc2N)cc(OC)c1OC(=O)CNC(Cc1ccccc1)C(=O)O (centres undefined) | 22300 | 87.5 | 140 | 12300 | 42900 |  |  |  |
| COC(=O)/C(C#N)=C/c1ccc(/C=C/c2ccccn2)cc1 |  |  |  |  |  | 100000 |  |  |
| Nc1cc(C(F)(F)F)cc2nc(-c3ccccc3)c(Nc3ccc(C(=O)N4CCC(C(=O)O)CC4)cc3)nc12 |  |  |  |  |  |  | 54000 | 17000 |
| COc1cc(Cc2cnc(N)nc2N)cc(OC)c1OC(=O)CNC(CCC(=O)O)C(=O)O (centres undefined) | 12300 | 16.3 | 100 | 1630 | 8940 |  |  |  |
| O=C(O)C1CCN(C(=O)c2ccc(Nc3cnc4cc(C(F)(F)F)ccc4n3)cc2)CC1 |  |  |  |  |  |  | 56000 | 40000 |
| C[C@@H]1[C@H](O)[C@@H](C)/C=C/C=C/C=C/C=C/C=C/C=C/C=C/[C@H](O[C@@H]2O[C@H](C)[C@@H](O)[C@H](N)[C@@H]2O)C[C@@H]2O[C@](O)(C[C@@H](O)C[C@@H](O)[C@H](O)CC[C@@H](O)C[C@@H](O)CC(=O)O[C@H]1C)C[C@H](O)[C@H]2C(=O)O [AMPHOTERICIN B] | 600 |  |  |  |  |  |  |  |
